Data set [1] is described as follows: Selectivity index, ratio of LD50 for human HepG2 cells to MIC90 for replicating form of Mycobacterium tuberculosis mc'2 6220. The class given is toxicity, cell-based. Conditions: read-out: Selectivity Index. The essentials: (§1)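 HepG2 in DMEM with 10% FBS, pyruvate, glutamine, HEPES and nonessential amino acids, seeded 3000 cells/well in 384-well plates. Compound for 2 days at 1% final DMSO. ATP read by CellTiter-Glo luminescence. LD50 = 50% drop in ATP signal vs DMSO. SI = LD50/MIC90 against replicating Mtb.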

The subject of data set [2] is Mycobacterium tuberculosis. The experiment in a line: Antibacterial activity against non-replicating form of Mycobacterium tuberculosis MC2 6220 assessed as growth inhibition after 3 days by high-throughput screening assay. The data set is classed as functional. The conditions noted are these: MC2 6220, 72 h. The essentials:
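Log-phase mc26220 washed in PBS/tyloxapol, resuspended in Sauton's-based NR medium (butyrate, 0.5 mM NaNO2, pH 5.0) at OD580 0.1. Compound exposure 3 days at 37 °C, 1% O2, 5% CO2. Then R medium added (5-fold dilution), 7 days outgrowth at 20% O2. OD580 read; MIC90 = 90% inhibition vs DMSO.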

Data set [3] can be described thus: Cytotoxicity against human HepG2 cells assessed as decrease in ATP signal after 2 days by CellTiter-Glo assay. The class given is cell-based. The conditions noted are these: read-out: LD50. In outline: as §1
(In general: ATP-based viability assays read luminescence as a measure of living cells.)

Data set [4] concerns Mycobacterium tuberculosis. The experiment in a line: Antibacterial activity against replicating form of Mycobacterium tuberculosis MC2 6220 assessed as growth inhibition after 7 days by high-throughput screening assay. The class given is functional. The conditions noted are these: MC2 6220, 168 h. In outline: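 Attenuated Mtb mc26220 ΔpanCDΔlysA in 7H9 with glycerol, tyloxapol, OADC, casein amino acids, 240 μg/mL L-lysine, 24 μg/mL pantothenate. Mid-log cells diluted to OD580 0.01 in 384-well plates, compound in DMSO, 7 days at 37 °C, 20% O2, 5% CO2. OD580 read; MIC90 = 90% growth inhibition vs DMSO.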

The nature of data set [5]: Selectivity index, ratio of LD50 for human HepG2 cells to MIC90 for replicating form of Mycobacterium tuberculosis H37Rv. The class given is toxicity, cell-based. The conditions noted are these: read-out: Selectivity Index. The essentials:
as §1

The test system of data set [6] is Mycobacterium tuberculosis. The experiment in a line: Antibacterial activity against replicating form of wild type Mycobacterium tuberculosis H37Rv assessed as growth inhibition after 7 days by high-throughput screening assay. The class given is functional. Conditions: 168 h. The essentials: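 Wild-type H37Rv in 7H9 with glycerol, tyloxapol, ADN, in 96-well plates. Set up as the 384-well screen: OD580 0.01 start, compound in DMSO, 7 days at 37 °C, 20% O2, 5% CO2. OD580 read; MIC90 = 90% growth inhibition vs DMSO control.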

The test system of data set [7] is Mycobacterium tuberculosis. The experiment in a line: Bactericidal activity against replicating form of wild type Mycobacterium tuberculosis H37Rv assessed as reduction of log10CFU at 0.6 ug/mL after 7 to 8 days. The class given is functional. In outline:
(§2)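 Wild-type Mtb single-cell suspension at OD 0.01 (R) or 0.1 (NR, in NR medium, 1% O2) in 96-well plates with compound for 7 days. Serial dilution in 7H9-ADN, plated on 7H11 agar with glycerol and OADC for CFU.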

For data set [8], the system named is Mycobacterium tuberculosis. Description: Antibacterial activity against non-replicating form of wild type Mycobacterium tuberculosis H37Rv assessed as growth inhibition after 3 days by high-throughput screening assay. Conditions: 72 h. The class given is functional.
For data set [9], the system named is Mycobacterium tuberculosis. Description: Bactericidal activity against wild type Mycobacterium tuberculosis H37Rv infected in IFN-gamma-stimulated primary human monocyte-derived macrophages assessed as reduction of log10CFU at 1 ug/mL incubated for 7 days followed by compound washout measured after 3 weeks. The data set is classed as functional. The essentials: (§3)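 Monocytes from healthy donors isolated by CD14 selection. Differentiated 2 weeks in 40% human plasma with 0.5 ng/mL GM-CSF and TNF-alpha, 10% O2. Then 5 ng/mL IFN-gamma overnight, infected with wild-type Mtb at MOI 0.1. Compound added at 24 h, 1% DMSO final, 7 days. Viability inspected visually; lysed in 0.55% Triton-X and plated on 7H11/OADC for CFU.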

Data set [10] relates to Mycobacterium tuberculosis. The experiment in a line: Bactericidal activity against non-replicating form of wild type Mycobacterium tuberculosis H37Rv assessed as reduction of log10CFU at 0.6 ug/mL after 7 to 8 days. The class given is functional. The essentials: as §2
Data set [11] deals with Mycobacterium tuberculosis. The experiment in a line: Bactericidal activity against wild type Mycobacterium tuberculosis H37Rv infected in IFN-gamma-stimulated primary human monocyte-derived macrophages assessed as reduction of log10CFU incubated for 7 days followed by compound washout measured after 3 weeks. The class given is functional. The essentials: as §3
Data set [12] in a line: Genotoxicity in mouse lymphoma cells. The data set is classed as toxicity, cell-based.

In brackets after ≈: the same amount, converted by molar mass.

The MIC90 is the lowest concentration that inhibits either 90% of growth or 90% of the strains tested, depending on the study. Turning to `CCCc1cc(=O)oc2cc(N3CCN(C(=O)C(C)CC)CC3)c3c(c12)OC(C)(C)C=C3` (centres undefined), the selectivity ratio in data set [1] was less than 1. Moreover, the MIC90 in data set [2] and in data set [4] was more than 22 µg/mL each time. Also, the CC50 at 48 h in data set [3] came to 22 µg/mL (≈ 50.2 µM).

With `CCCc1cc(=O)oc2c3c(cc(OCCN4CCOCC4)c12)OC(C)([N+](=O)[O-])C3O` (racemic), the selectivity ratio in data set [1] is more than 1. Besides, the MIC90 in data set [2] and in data set [4] was 100 µg/mL (≈ 230 µM) in each case. For the same compound, in data set [3], the CC50 at 48 h is more than 100 µg/mL.

Take `CCCc1cc(=O)oc2c1c1c(c3oc([N+](=O)[O-])cc32)C=CC(C)(C)O1`: the selectivity ratio in [5] came out at 8. Further, the MIC90 in data set [6] amounted to 0.3 µg/mL (≈ 0.844 µM); in data set [8] it was 0.6 µg/mL (≈ 1.69 µM). In addition, the log10cfu is on record as 3.1 in [7], 1.8 in [9] and 2.6 in data set [10]. In addition, the CC50 at 48 h in data set [3] was found to be 3 µg/mL (≈ 8.44 µM).

For `Cc1cc(=O)oc2c1c1c(c3oc([N+](=O)[O-])cc32)C=CC(C)(C)O1`, in [5], the selectivity ratio came out at 16. The MIC90 in data set [6] is 0.08 µg/mL (≈ 0.244 µM); in data set [8], 0.2 µg/mL (≈ 0.611 µM). In addition, the CC50 at 48 h in [3] is 1 µg/mL (≈ 3.06 µM).

`CCCc1cc(=O)oc2c1c(OCCN1CCOCC1)cc1[nH]c([N+](=O)[O-])cc12`: the selectivity ratio in data set [1] was less than 0.5. Moreover, the MIC90 in data set [2] and in data set [4] was more than 50 µg/mL in each case. The CC50 at 48 h in data set [3] is 25 µg/mL (≈ 62.3 µM).

As for `CCCc1cc(=O)oc2c3c(cc(OCCN4CCOCC4)c12)O[C@H]([N+](=O)[O-])[C@H]3C(C)C` (racemic), the selectivity ratio in [1] is more than 1. Moreover, the MIC90 in [2] was more than 22 µg/mL; in [4], 22 µg/mL (≈ 49.3 µM). In data set [3], the CC50 at 48 h was more than 22 µg/mL.

Consider `CCCc1cc(=O)oc2cc(OCCN3CCCC3)c3c(c12)OC(C)(C)C=C3`, for which the selectivity ratio in data set [1] is 1. Besides, the MIC90 in data set [2] was more than 19 µg/mL; in data set [4], 19 µg/mL (≈ 49.5 µM). For the same compound, the CC50 at 48 h in data set [3] is 19 µg/mL (≈ 49.5 µM).

For `CCCc1cc(=O)oc2c1c(OCc1ccc(F)cc1)cc1oc([N+](=O)[O-])cc12`, in [5], the selectivity ratio was more than 160. For the same compound, the results for the MIC90 in [6] and in data set [8] were 0.6 µg/mL (≈ 1.51 µM) and 3 µg/mL (≈ 7.55 µM), respectively. In data set [11], the log10cfu is reported as 1. The Activity result in data set [12] is recorded as “Non-toxic”. In [3], the CC50 at 48 h is more than 100 µg/mL.

On to `CCc1c(F)c(=O)oc2c1c1c(c3oc([N+](=O)[O-])cc32)C=CC(C)(C)O1`, for which the selectivity ratio in [5] is more than 40. The MIC90 is 0.6 µg/mL (≈ 1.67 µM) in [6] and 1 µg/mL (≈ 2.78 µM) in data set [8]. Besides, the CC50 at 48 h in data set [3] is more than 25 µg/mL.

In the case of `CCCc1cc(=O)oc2c1c(OC)cc1oc([N+](=O)[O-])cc12`, in data set [1], the selectivity ratio is more than 2. In addition, the MIC90 in [2] and in [4] was less than 0.2 µg/mL throughout. Also, the CC50 at 48 h in data set [3] amounted to 0.3 µg/mL (≈ 0.989 µM).

As to `CC1(C)CCc2c3c(c4oc(=O)c5c(c4c2O1)CCC5)[C@H](O)[C@@H]([N+](=O)[O-])O3`, the selectivity ratio in data set [1] was 128. Further, the MIC90 in data set [2] came out at 0.4 µg/mL (≈ 1.07 µM); in data set [4] it was 0.2 µg/mL (≈ 0.536 µM). Besides, the CC50 at 48 h in [3] was determined as 25 µg/mL (≈ 67 µM).

Values taken from ChEMBL document CHEMBL3259717, “Synthetic calanolides with bactericidal activity against replicating and nonreplicating Mycobacterium tuberculosis” (J Med Chem, 2014).
